ChEMBL document CHEMBL4196061, “Novel topoisomerase I inhibitors. Syntheses and biological evaluation of phosphorus substituted quinoline derivates with antiproliferative activity” (Eur J Med Chem, 2018)

Tests used:
[1] = biological target: T1, DNA topoisomerase 1 (Homo sapiens) (UniProt P11387); assay: (§1) Inhibition of recombinant human topoisomerase 1-mediated DNA relaxation expressed in Saccharomyces cerevisiae TopI null strain RS190 at 80 uM using negatively supercoiled pUC18 as substrate pretreated with enzyme for 15 mins followed by substrate addition measured after 15 secs by agarose gel electrophoresis
T1 sequence (whole entry): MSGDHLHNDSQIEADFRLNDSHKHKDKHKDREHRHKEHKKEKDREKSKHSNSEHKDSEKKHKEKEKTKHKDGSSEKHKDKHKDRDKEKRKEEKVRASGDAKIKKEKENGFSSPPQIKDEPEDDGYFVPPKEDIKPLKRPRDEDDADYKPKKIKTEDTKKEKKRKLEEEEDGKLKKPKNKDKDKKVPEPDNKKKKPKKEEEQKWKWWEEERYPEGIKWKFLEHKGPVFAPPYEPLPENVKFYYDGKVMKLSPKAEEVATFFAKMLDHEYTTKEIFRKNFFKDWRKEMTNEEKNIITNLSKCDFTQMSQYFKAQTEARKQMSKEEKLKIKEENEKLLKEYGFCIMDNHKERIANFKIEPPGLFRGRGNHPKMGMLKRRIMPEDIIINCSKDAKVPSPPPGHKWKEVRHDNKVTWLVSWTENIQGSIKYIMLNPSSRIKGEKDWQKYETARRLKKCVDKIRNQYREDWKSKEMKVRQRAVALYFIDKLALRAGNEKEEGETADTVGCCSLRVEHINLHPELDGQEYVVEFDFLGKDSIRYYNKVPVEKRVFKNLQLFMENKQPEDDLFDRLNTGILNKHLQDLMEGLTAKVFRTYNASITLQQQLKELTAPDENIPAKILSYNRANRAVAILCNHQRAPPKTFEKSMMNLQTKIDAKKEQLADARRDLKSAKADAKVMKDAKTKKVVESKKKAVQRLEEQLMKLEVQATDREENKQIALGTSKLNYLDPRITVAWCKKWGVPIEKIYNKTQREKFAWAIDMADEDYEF
How it was run: (§2)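 Human TopI was expressed from pHT143 (GAL promoter) in yeast RS190 and affinity-purified. Reactions used 110 ng/µL TopI and 0.5 µg supercoiled pUC18 in 20 µl buffer (20 mM Tris–HCl, 0.1 mM Na2EDTA, 10 mM MgCl2, 50 µg/mL acetylated BSA, 150 mM KCl, pH 7.5). Drug was mixed with enzyme before DNA was added, and reactions were stopped with SDS. Products were resolved on 1% agarose in TBE and stained with gel red.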

[2] = biological target: T1, DNA topoisomerase 1 (Homo sapiens); assay: as §1, with “1 min” for “15 secs”; how it was run: as §2
[3] = biological target: T1, DNA topoisomerase 1 (Homo sapiens); assay: as §1, with “3 mins” for “15 secs”; how it was run: as §2
[4] = biological target: T1, DNA topoisomerase 1 (Homo sapiens); assay: as §1, with “60” for “80”, “3 mins” for “15 secs”; how it was run: as §2
[5] = biological target: T1, DNA topoisomerase 1 (Homo sapiens); assay: as §1, with “40” for “80”, “3 mins” for “15 secs”; how it was run: as §2
[6] = biological target: T1, DNA topoisomerase 1 (Homo sapiens); assay: as §1, with “20” for “80”, “3 mins” for “15 secs”; how it was run: as §2
[7] = biological target: T1, DNA topoisomerase 1 (Homo sapiens); assay: as §1, with “10” for “80”, “3 mins” for “15 secs”; how it was run: as §2
A549 = assay: Antiproliferative activity against human A549 cells after 48 hrs by CCK-8 assay; format: functional, cell-based; details: A549, 48 h
How it was run: (§3)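 Cells seeded at 2-4 x 10^3 per well and grown overnight in 0.1 mL medium with 10% FBS at 37 °C under 5% CO2. Drugs were added on day 2 and cells incubated 48 h. CCK-8 was then added for 2 h at 37 °C and absorbance read at 450 nm. IC50 values were reported.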

SK-OV-3 = assay: Antiproliferative activity against human SKOV3 cells after 48 hrs by CCK-8 assay; format: functional, cell-based; details: SK-OV-3, 48 h; how it was run: as §3
HEK293 = assay: Antiproliferative activity against human HEK293 cells after 48 hrs by CCK-8 assay; details: HEK293, 48 h
MRC5 = assay: Antiproliferative activity against human MRC5 cells after 48 hrs by CCK-8 assay; format: cell-based; details: MRC5, 48 h; how it was run: as §3

Row | inhibition [1] | inhibition [2] | inhibition [3] | inhibition [4] | inhibition [5] | inhibition [6] | inhibition [7] | IC50 (A549) | IC50 (SK-OV-3) | SMILES | IC50 (HEK293) | IC50 (MRC5)
1 | 92% | 85% | 76% | 34% | 24% | 19% | 19% | 3.8 µM | 19.1 µM | O=P(c1ccccc1)(c1ccccc1)c1cccc2c1N[C@H](c1ccccn1)C[C@@H]2c1ccccc1 | 14.8 µM | > 50 µM
2 | 81% | 81% | 76% | 0% | 0% | 0% | 0% | 0.16 µM | > 50 µM | S=P(c1ccccc1)(c1ccccc1)c1cccc2c1N[C@H](c1ccccc1)C[C@@H]2c1ccccc1 | > 50 µM | > 50 µM

Further lines, the molecule ahead of its results:

Row | SMILES | inhibition [1] | inhibition [2] | inhibition [3] | inhibition [4] | inhibition [5] | inhibition [6] | inhibition [7] | IC50 (A549) | IC50 (SK-OV-3) | IC50 (HEK293) | IC50 (MRC5)
3 | Fc1ccc([C@H]2C[C@@H](c3ccc(F)cc3)Nc3c2cccc3P(c2ccccc2)c2ccccc2)cc1 | 78% | 75% | 75% | 20% | 0% | 0% | 0% | 0.08 µM | > 50 µM | > 50 µM | > 50 µM
4 | Cc1ccc([C@H]2C[C@@H](c3ccc(F)cc3)Nc3c2cccc3P(c2ccccc2)c2ccccc2)cc1 | 96% | 92% | 92% | 53% | 52% | 28% | 20% | 0.25 µM | > 50 µM | > 50 µM | > 50 µM
5 | Cc1ccc([C@H]2C[C@@H](c3ccccc3)Nc3c2cccc3P(c2ccccc2)c2ccccc2)cc1 | 80% | 79% | 76% | 22% | 17% | 16% | 0% | 0.11 µM | > 50 µM | > 50 µM | > 50 µM
